Converted amounts (≈) assume the structure as drawn.
Key:
[1] = target: Voltage-gated inwardly rectifying potassium channel KCNH2 (Homo sapiens, UniProt Q12809); test: Inhibition of human ERG expressed in cisapride treated CHO cells by Ion Works assay
[2] = target: T1, DNA-dependent protein kinase catalytic subunit (Homo sapiens, UniProt P78527); test: Inhibition of DNA-PK autophosphorylation at S2056 in human HeLa cells; format: cell-based
[3] = Aqueous solubility of the compound at pH 7.4; format: physicochemical; settings: buffer
[4] = target: Cytochrome P450 2C19 (Homo sapiens, UniProt P33261); test: Inhibition of CYP2C19 (unknown origin); format: ADME
[5] = target: Cytochrome P450 2D6 (Homo sapiens, UniProt P10635); test: Inhibition of CYP2D6 (unknown origin); format: ADME
[6] = system: HeLa; test: Antiproliferative activity against human HeLa cells assessed as cell survival ratio at 0.5 uM treated 1 hr before 2Gy ionizing radiation measured after 6 to 8 days by DMR clonogenic assay; format: functional
Procedure, shortened: (§1)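 HeLa cells seeded in 6-well dishes, incubated overnight at 37 °C/5% CO2, pre-treated 1 h with vehicle or inhibitor (0.1 or 0.5 μM), then given 2 Gy X-ray IR and held overnight. Medium then replaced without compound and culture continued 6-8 days. Colonies Giemsa-stained and counted automatically. DMR = % survival (vehicle, 2 Gy) / % survival (compound, 2 Gy).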

[7] = target: T2, Cytochrome P450 1A2 (Homo sapiens, UniProt P05177); test: Inhibition of CYP1A2 (unknown origin); format: ADME
T2 sequence (P05177 whole entry): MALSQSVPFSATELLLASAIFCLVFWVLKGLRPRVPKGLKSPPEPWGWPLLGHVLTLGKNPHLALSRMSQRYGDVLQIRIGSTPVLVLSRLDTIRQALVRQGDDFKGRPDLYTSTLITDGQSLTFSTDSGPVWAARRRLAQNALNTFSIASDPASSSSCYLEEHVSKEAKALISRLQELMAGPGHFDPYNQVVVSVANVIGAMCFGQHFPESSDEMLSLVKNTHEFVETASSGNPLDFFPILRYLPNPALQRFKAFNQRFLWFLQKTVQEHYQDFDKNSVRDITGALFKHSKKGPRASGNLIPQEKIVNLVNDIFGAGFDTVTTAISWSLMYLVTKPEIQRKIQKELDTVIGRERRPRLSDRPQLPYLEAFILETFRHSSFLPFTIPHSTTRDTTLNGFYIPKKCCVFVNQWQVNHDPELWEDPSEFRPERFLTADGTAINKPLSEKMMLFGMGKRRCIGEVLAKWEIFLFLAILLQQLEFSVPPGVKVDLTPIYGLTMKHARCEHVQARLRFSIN

[8] = Lipophilicity, log D of the compound; format: physicochemical; settings: octanol/water
[9] = target: Cytochrome P450 3A4 (Homo sapiens, UniProt P08684); test: Inhibition of CYP3A4 (unknown origin); format: ADME
[10] = Fraction unbound in human Plasma; format: ADME, cell-free
[11] = target: Cytochrome P450 2C9 (Homo sapiens, UniProt P11712); test: Inhibition of CYP2C9 (unknown origin); format: ADME
[12] = target: T1, DNA-dependent protein kinase catalytic subunit; test: Inhibition of human DNA-PK using GST-tagged p53N66 as substrate after 1 hr by ELISA-based chemiluminiscence assay
[13] = system: HeLa; test: Antiproliferative activity against human HeLa cells assessed as cell survival ratio at 0.1 uM treated 1 hr before 2Gy ionizing radiation measured after 6 to 8 days by DMR clonogenic assay; format: functional; procedure, shortened: as §1
[14] = target: Serine/threonine-protein kinase ATR (Homo sapiens, UniProt Q13535); test: Inhibition of ATR (unknown origin)
[15] = target: Phosphatidylinositol 4,5-bisphosphate 3-kinase catalytic subunit beta isoform (Homo sapiens, UniProt P42338); test: Inhibition of PI-3K beta (unknown origin)
[16] = target: T3, Phosphatidylinositol 4,5-bisphosphate 3-kinase catalytic subunit delta isoform (Homo sapiens, UniProt O00329); test: Inhibition of PI-3K delta (unknown origin)
T3 sequence (O00329 whole entry): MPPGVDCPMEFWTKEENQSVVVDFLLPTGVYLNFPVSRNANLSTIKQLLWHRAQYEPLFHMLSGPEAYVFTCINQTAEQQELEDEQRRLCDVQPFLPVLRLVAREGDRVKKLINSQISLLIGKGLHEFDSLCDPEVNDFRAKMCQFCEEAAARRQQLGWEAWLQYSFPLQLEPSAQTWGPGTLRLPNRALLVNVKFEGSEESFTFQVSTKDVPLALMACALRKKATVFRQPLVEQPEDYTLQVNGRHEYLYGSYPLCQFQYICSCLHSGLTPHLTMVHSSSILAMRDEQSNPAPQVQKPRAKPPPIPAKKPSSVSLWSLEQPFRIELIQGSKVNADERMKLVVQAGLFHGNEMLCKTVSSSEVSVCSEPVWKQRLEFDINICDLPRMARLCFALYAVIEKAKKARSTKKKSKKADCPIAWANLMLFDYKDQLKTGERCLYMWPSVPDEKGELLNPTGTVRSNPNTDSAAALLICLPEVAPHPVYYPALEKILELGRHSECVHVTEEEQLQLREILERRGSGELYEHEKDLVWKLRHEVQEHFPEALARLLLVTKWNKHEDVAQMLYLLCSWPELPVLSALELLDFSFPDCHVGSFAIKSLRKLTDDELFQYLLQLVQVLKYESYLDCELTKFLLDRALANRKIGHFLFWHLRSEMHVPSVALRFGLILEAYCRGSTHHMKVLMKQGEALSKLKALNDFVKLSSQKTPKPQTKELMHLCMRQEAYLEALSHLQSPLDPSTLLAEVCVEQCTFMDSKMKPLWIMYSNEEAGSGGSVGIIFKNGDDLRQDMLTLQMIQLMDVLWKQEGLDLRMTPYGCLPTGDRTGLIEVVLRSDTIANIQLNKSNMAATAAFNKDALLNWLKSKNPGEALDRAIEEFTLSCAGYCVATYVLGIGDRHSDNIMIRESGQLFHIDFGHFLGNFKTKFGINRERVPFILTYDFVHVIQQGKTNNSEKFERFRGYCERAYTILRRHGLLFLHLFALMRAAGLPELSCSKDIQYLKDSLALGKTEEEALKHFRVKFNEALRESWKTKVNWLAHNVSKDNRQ

[17] = target: Aurora kinase B (Homo sapiens) (UniProt Q96GD4); test: Inhibition of Aurora kinase B (unknown origin); settings: concentration not given here
[18] = target: Serine/threonine-protein kinase mTOR (Homo sapiens, UniProt P42345); test: Inhibition of mTOR (unknown origin)
[19] = target: Phosphatidylinositol 4,5-bisphosphate 3-kinase catalytic subunit alpha isoform (Homo sapiens, UniProt P42336); test: Inhibition of PI-3K alpha (unknown origin)
[20] = system: HeLa; test: Antiproliferative activity against human HeLa cells assessed as cell viability after 6 to 8 days by DMR clonogenic assay; format: cell-based
[21] = target: Phosphatidylinositol 4,5-bisphosphate 3-kinase catalytic subunit gamma isoform (Homo sapiens, UniProt P48736); test: Inhibition of PI-3K gamma (unknown origin)
[22] = target: Serine-protein kinase ATM (Homo sapiens, UniProt Q13315); test: Inhibition of ATM (unknown origin)
[23] = target: T1, DNA-dependent protein kinase catalytic subunit; test: Inhibition of DNA-PK (unknown origin)

Cytochrome P450 2D6, sequence (P10635 whole entry): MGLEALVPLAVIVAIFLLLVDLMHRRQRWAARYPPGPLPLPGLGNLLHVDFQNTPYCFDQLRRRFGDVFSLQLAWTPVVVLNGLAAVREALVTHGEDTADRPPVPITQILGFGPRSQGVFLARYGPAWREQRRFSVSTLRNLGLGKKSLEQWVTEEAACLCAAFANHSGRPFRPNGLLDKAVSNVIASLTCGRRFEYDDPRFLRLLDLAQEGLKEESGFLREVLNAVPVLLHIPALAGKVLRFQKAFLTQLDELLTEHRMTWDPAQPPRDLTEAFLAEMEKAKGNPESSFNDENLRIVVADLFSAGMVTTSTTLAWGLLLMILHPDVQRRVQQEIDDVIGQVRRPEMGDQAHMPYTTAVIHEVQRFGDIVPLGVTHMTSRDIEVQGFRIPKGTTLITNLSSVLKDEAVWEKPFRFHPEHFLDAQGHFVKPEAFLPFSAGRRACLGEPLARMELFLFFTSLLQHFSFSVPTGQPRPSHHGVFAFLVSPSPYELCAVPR
Serine/threonine-protein kinase ATR, sequence (Q13535 whole entry, canonical isoform): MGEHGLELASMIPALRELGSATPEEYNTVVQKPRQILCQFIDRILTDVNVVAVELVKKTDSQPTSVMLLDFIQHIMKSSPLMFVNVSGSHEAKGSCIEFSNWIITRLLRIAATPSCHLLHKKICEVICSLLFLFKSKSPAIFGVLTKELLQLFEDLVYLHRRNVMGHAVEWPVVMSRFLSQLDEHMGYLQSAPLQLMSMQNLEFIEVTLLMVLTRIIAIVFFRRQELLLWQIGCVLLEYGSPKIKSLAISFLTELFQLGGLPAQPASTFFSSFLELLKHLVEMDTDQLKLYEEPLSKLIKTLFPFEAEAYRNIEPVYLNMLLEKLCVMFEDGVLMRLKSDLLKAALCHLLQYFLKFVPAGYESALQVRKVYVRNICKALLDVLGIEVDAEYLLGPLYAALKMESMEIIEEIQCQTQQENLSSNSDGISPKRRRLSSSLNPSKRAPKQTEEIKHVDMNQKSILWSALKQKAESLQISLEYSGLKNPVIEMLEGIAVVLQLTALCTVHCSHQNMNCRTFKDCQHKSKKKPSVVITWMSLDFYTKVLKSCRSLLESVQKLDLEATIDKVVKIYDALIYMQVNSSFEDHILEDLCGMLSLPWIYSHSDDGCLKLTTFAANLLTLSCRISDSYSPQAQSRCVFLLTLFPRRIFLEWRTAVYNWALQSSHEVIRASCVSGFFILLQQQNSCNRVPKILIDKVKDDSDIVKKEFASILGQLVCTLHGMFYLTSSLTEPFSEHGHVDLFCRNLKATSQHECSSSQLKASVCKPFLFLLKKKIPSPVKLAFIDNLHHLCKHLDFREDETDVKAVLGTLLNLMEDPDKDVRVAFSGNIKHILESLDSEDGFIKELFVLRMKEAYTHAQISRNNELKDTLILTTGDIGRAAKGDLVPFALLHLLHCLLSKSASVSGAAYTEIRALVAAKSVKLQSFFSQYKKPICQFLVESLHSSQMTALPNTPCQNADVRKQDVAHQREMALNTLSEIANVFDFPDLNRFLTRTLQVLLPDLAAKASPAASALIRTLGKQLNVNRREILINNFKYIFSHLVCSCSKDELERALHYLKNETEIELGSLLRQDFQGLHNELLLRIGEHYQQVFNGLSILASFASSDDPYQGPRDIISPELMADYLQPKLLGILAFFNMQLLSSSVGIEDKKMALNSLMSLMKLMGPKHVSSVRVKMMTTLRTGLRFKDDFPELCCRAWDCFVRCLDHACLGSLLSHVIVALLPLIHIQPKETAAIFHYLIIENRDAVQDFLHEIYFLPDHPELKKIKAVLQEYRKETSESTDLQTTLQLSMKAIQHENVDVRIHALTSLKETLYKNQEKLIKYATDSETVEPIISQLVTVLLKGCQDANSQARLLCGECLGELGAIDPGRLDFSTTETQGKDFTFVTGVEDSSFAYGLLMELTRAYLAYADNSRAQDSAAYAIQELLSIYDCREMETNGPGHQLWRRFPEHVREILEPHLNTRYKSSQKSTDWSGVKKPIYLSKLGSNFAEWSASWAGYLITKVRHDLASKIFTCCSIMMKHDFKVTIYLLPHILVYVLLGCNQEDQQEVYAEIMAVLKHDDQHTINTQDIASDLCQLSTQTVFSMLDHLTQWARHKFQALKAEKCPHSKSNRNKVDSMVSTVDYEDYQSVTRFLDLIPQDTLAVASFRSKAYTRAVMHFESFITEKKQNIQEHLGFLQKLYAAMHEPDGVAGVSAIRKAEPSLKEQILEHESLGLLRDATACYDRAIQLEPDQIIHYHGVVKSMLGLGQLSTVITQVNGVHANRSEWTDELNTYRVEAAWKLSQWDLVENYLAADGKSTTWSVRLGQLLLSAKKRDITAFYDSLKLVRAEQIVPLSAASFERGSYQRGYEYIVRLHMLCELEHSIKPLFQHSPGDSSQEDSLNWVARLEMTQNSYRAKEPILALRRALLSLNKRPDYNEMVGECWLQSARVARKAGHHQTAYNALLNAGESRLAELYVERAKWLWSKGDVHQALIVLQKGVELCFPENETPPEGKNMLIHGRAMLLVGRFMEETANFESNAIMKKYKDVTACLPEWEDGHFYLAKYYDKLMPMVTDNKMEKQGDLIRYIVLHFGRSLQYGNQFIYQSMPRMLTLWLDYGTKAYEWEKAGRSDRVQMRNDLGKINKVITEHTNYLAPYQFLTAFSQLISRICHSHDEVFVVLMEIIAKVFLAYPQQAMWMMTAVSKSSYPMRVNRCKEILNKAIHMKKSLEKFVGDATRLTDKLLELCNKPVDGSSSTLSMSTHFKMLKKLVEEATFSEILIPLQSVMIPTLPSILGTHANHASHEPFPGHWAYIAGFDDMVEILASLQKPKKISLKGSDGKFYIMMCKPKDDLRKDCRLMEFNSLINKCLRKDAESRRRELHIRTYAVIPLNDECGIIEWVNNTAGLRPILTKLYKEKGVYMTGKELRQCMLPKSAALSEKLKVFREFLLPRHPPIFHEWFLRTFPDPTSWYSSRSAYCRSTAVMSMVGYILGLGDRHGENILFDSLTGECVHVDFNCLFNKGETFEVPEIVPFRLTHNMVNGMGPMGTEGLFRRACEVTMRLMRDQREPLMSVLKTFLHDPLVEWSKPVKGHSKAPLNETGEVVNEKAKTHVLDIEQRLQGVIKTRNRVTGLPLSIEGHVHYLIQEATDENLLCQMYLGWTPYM
Cytochrome P450 3A4, sequence (P08684 whole entry): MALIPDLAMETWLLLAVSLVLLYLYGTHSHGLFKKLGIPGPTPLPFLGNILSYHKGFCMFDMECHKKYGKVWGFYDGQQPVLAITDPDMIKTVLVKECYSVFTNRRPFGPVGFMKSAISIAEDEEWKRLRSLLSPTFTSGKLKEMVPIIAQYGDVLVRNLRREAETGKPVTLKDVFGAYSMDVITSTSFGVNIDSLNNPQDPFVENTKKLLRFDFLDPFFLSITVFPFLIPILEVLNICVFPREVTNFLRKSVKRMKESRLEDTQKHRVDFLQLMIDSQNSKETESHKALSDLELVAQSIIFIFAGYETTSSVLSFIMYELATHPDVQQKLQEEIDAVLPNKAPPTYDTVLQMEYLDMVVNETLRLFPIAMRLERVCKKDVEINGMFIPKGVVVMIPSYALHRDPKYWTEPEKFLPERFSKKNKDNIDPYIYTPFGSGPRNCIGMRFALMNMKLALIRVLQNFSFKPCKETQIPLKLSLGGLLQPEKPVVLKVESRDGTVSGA
Cytochrome P450 2C19, sequence (P33261 whole entry): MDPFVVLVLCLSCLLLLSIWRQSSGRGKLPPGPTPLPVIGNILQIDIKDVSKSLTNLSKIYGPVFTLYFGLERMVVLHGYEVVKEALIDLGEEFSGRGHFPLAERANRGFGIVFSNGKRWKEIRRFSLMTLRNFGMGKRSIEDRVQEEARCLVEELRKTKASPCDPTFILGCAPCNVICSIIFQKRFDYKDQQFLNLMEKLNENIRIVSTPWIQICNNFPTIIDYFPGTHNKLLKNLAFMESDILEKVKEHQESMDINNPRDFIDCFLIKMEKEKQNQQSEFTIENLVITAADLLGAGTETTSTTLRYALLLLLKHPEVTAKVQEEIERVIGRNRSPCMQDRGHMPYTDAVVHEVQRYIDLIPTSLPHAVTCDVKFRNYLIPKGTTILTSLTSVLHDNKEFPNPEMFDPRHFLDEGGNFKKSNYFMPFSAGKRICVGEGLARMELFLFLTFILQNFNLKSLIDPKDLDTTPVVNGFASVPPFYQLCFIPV
Cytochrome P450 2C9, sequence (P11712 whole entry): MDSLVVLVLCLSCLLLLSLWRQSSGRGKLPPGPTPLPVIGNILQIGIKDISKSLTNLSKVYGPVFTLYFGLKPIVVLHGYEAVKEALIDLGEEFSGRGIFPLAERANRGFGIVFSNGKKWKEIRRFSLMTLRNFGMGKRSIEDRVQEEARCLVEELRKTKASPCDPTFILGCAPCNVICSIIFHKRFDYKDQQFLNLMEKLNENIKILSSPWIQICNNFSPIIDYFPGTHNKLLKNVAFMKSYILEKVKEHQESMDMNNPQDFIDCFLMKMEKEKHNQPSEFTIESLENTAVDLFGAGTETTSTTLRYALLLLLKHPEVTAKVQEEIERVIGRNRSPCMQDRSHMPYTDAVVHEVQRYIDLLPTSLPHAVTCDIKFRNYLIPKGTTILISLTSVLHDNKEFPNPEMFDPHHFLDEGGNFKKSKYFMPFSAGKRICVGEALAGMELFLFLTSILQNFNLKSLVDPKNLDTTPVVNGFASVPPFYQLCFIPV
Aurora kinase B (Homo sapiens), sequence (Q96GD4 whole entry): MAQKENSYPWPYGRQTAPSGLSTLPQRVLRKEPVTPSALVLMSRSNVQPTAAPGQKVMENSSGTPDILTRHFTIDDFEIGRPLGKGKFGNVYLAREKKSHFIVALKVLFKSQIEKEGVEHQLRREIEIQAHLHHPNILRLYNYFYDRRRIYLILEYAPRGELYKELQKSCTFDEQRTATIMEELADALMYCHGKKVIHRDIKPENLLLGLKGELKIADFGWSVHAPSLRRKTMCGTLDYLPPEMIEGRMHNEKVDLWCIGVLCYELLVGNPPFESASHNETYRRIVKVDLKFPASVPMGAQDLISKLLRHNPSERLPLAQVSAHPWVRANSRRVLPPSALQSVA

Structure (SMILES) | IC50 [1] [nM] | EC50 [2] [nM] | solubility [3] [µM] | IC50 [4] [nM] | IC50 [5] [nM] | Ratio [6] | IC50 [7] [nM] | logD [8] | IC50 [9] [nM] | fraction unbound [10] | IC50 [11] [nM] | IC50 [12] [nM] | Ratio [13] | IC50 [14] [nM] | IC50 [15] [nM] | IC50 [16] [nM] | IC50 [18] [nM] | IC50 [21] [nM] | IC50 [22] [nM] | further results
CN1CCN(CC(=O)Nc2ccc(-c3cccc4c(=O)cc(N5CCOCC5)oc34)c3sc4ccccc4c23)CC1 | > 10000 | 426 | 5 (≈ 2.84 µg/mL) | > 10000 | > 10000 | 7.4 | > 10000 | 3 | > 10000 | 0.036 | > 10000 | 12 | 2.4 |  |  |  |  |  |  | 
CCN1CCN(CC(=O)Nc2ccc(-c3cccc4c(=O)cc(N5CCOCC5)oc34)c3sc4ccccc4c23)CC1 |  | 136 | 161 (≈ 93.8 µg/mL) | > 10000 | > 10000 |  | > 10000 | 3.05 | > 10000 | 0.036 | > 10000 |  |  | > 10000 | 0.5 | < 0.1 | 10000 | 590 | > 10000 | inhibition [17]: 44%; IC50 [19]: 4 nM; IC50 [20]: > 25000 nM
O=C(CN1CCN(CCO)CC1)Nc1ccc(-c2cccc3c(=O)cc(N4CCOCC4)oc23)c2sc3ccccc3c12 | > 30000 | 109 | 154 (≈ 92.2 µg/mL) | > 10000 | > 10000 | 8.4 | > 10000 | 2.7 | > 10000 | 0.098 | > 10000 | 5 | 2 |  |  |  |  |  |  | 
O=c1cc(N2CCOCC2)oc2c(-c3ccccc3)cccc12 [LY-294002] |  |  |  |  |  |  |  |  |  |  |  |  |  | > 10000 |  | 220 | 2800 |  | > 10000 | 
O=c1cc(N2CCOCC2)oc2c(-c3cccc4c3sc3ccccc34)cccc12 | 14000 | 212 | < 0.2 |  |  | 2.8 |  | > 4.3 |  | 0.0004 |  | 42 | 2.2 | > 10000 | 16 | 30 | 2400 | 220 | > 10000 | IC50 [23]: 40 nM
